Experimental data as given in paper PMC2139869 (The Journal of Cell Biology, 1997).
Entries after “also recorded” stand apart in the source; their conditions may differ.

Test system: sperm–egg plasma membrane adhesion and fusion (zona-free eggs, acrosome-reacted sperm)
Experiment: In vitro sperm–egg adhesion and fusion assay with active site peptides
Format: cell-based, mouse
Details: peptide 500 μM, Fig. 2, FI and FR taken together
Method in brief: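 Mice superovulated with 10 IU PMSG and 5 IU hCG 48 h apart. Metaphase II eggs collected ~12 h post-hCG, cumulus removed with hyaluronidase, zonae with chymotrypsin, then DAPI-preloaded. Peptide added 30 min before capacitated, acrosome-reacted sperm (2–4 × 10^4/ml final) and present throughout. Coincubated 30 min, 37 °C, 5% CO2, Whittingham's/3% BSA. Scored sperm bound/egg, FI and FR; 43–82 eggs per peptide.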

Question: SVDECDLL [ADAM 5 peptide] was tested. Which “inhibition of sperm–egg binding and fusion (stated jointly)” value did it give?
Answer: essentially no inhibition; also recorded: did not inhibit
